# Source: PubChem BioAssay (several laboratories)
# Only a selection was taken, and hits are over-represented in it overall.
# UPR CHOP act = activators of apoptotic arm of unfolded protein response (CHOP) | CHO-CHOP luciferase reporter, UPR activation, luminescence; percent of tunicamycin response over DMSO baseline | activation, % at 10 µM | actives 0.34% (n = 330,000);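 active = at 10 µM dose, activation of 40% or more, normalized to positive control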
#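 Material: CHO-CHOP cells, stable luciferase reporter of PERK-eIF2a-CHOP signalling; quantity: 500 reporter cells seeded per well; buffer or medium: F12 medium containing 10% fetal bovine serum; compound: one dose, 10 µM in 0.5% DMSO; incubation: 6 h compound treatment, 37 °C; measured by: Steady-Glo luciferase luminescence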
# 697 NFkB inh = lowers PMA/ionomycin-induced NF-kB signal in 697 B cells | 697 B-cell NF-kB luciferase reporter, 16 h | inhibition, % at 4 µM | actives 0.33% (n = 330,000) | AID 435022; in the data active = inhibition above about 35%
# UPR XBP1 act = activators of adaptive arm of unfolded protein response (XBP1); CHO-XBP1 luciferase reporter, IRE1-XBP1 UPR activation, luminescence; percent of tunicamycin response, DMSO as zero; actives 0.33% (n = 330,000); activation, % at 20 µM;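 active = versus positive control, 20 µM dose yields 30% or more activation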
#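 Assay system: IRE1-XBP1 luciferase reporter CHO line. Input: 1000 cells/well. Buffer or medium: F12 with 10% serum. Doses: 20 µM, 1% DMSO. Times: overnight seeding at 37 °C, 6 h compound treatment at 37 °C. Technique: Steady-Glo luciferase glow luminescence, 10 min after reagent addition.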
# Jurkat NFkB inh = inhibitors of the PMA/ionomycin-induced NF-kB reporter in Jurkat cells | PMA/ionomycin-induced NF-kB luciferase reporter, luminescence | inhibition, % at 4 µM | actives 0.53% (n = 330,000); in the data active = inhibition above about 50%
# CHOP inhibitor = inhibitors of CHOP induction in ER stress response; CHO-K1 CHOP-promoter luciferase, tunicamycin-induced, 15-18 h; inhibition, % at 10 µM; actives 3.8% (n = 220,000); AID 2732;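 active = compounds that reduced the stress-induced luciferase reporter signal by more than about 70% of percent inhibition, limit read from the data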
# Numbers stand for hits; n = inactive; x = not tested or not shown.
SMILES,UPR CHOP act,697 NFkB inh,UPR XBP1 act,Jurkat NFkB inh,CHOP inhibitor
COc1cc(OC)cc(C(=O)NCC(=O)OCC(=O)/C=C2/N(C)c3ccccc3C2(C)C)c1,n,n,n,n,n
COC(=O)Cn1c2ccc(OC)cc2c2nc3ccccc3nc21,n,n,n,n,n
Cc1nn(-c2nc(-c3ccco3)cc(C(F)(F)F)n2)c(C)c1Br,n,n,n,n,73
CC(=O)CC(=O)Nc1ncccn1,n,n,n,n,n
COC(=O)c1cnn(-c2ccc(Cl)cc2)c1/C=N/NC(N)=S,n,n,n,n,n
Cc1cc(N2C3CCC2CC(O)(c2ccc(F)cc2)C3)nc(-c2ccccc2)n1 (stereo not given),n,n,n,n,71.7
OC(CNCC1CCCO1)Cn1c2ccccc2c2ccccc21 (stereo not given),n,n,n,n,n
COC(=O)c1c(C)[nH]c(O)c1C=Nc1ccc(Oc2ccccc2)cc1,n,n,n,n,n
C[C@@]12CCC=C[C@H]1[C@H](c1ccc(C(F)(F)F)cc1)N(Cc1ccccc1)C2=O,n,n,n,n,n
C/C(=N\NC(=O)COc1ccc(C(C)(C)C)cc1)c1ccccc1,n,n,n,n,81
O=C(NCc1ccccc1)c1nc(S(=O)(=O)Cc2ccccc2)ncc1Cl,104.9,n,n,n,x
CO/N=C/c1ccc(N2CCN(C(=O)c3ccc(C)cc3)CC2)c([N+](=O)[O-])c1,n,n,n,n,73
CCOC(=O)C[C@H]1c2cc(F)ccc2S(=O)(=O)N1c1cccc(OC)c1,n,n,n,n,x
CC(=O)c1cccc(NS(=O)(=O)c2ccc(N/C=C/C(=O)c3ccc(F)cc3)cc2)c1,n,n,n,n,83
CN(C)Cc1nc2ccccc2c(=O)n1CC#N,n,n,n,n,n
CC(=NNC(=O)COc1cccc(C)c1)c1cccnc1,n,n,n,n,x
O=C(COc1ccc(Cl)cc1Cl)NCCCCc1ccccc1,n,n,n,n,85
N#CC(Sc1ccccn1)c1ccc(Cl)cc1Cl (stereo not given),n,n,n,n,74
COc1ccc(NC(=O)NC23CC4(C)CC(C)(CC(C)(C4)C2)C3)cc1,n,n,n,n,70
Nc1c(C(=O)OCC2CCCO2)c2nc3ccccc3nc2n1-c1ccc2c(c1)OCCO2 (stereo not given),n,n,n,n,n
CCc1cc2cc(C(=O)Nc3ccc(F)cc3)sc2s1,n,n,n,n,n
CC(=O)c1cccc(NS(=O)(=O)c2ccc(N/C=C\C(=O)c3ccc(C)cc3)cc2)c1,n,n,n,n,n
COC(=O)c1scc(C)c1N1C(=O)c2ccccc2C1=O,n,n,n,n,n
CCN1CCN(C(=O)c2ccc(N3CC4CC(C3)c3cccc(=O)n3C4)c(NC(=O)c3cc(OC)cc(OC)c3)c2)CC1 (stereo not given),n,n,n,n,x
CC(=O)NC1=NC(=O)/C(=C/c2cn(C(C)=O)nc2-c2ccccc2)S1,n,n,n,n,73
SMILES,UPR CHOP act,697 NFkB inh,UPR XBP1 act,Jurkat NFkB inh,CHOP inhibitor
CSC1=C(C#N)C(=O)NC(c2ccc(Cl)cc2)S1 (stereo not given),n,n,n,n,n
Cc1ccc(NS(=O)(=O)c2cc([N+](=O)[O-])ccc2NNC(=S)Nc2cc(C)ccc2C)c(C)c1,n,n,n,n,88.8
O=C1NC2(CCCCC2)C(=O)N1c1cccc(Cl)c1,n,n,n,n,x
Oc1ccc(C[C@H]2CNC(=S)N2CCc2cc(C(F)(F)F)cc(C(F)(F)F)c2)cc1,n,n,n,n,n
CCOC(=O)CSc1nc2cc(OCC)ccc2cc1C#N,n,n,n,n,93
Cc1c(NC2=CC(=O)CC(C)(C)C2)ccc([N+](=O)[O-])c1C,n,n,n,n,85.0
O=C1C=C(N(CCO)Cc2ccccc2)c2ccccc2C1=O,x,x,x,x,89
COc1ccc(/C=N/OCC(=O)Nc2cc(C)on2)cc1OC,n,n,n,n,n
CC(C)(C)C1CCC(OC(=O)c2ccncc2)CC1 (stereo not given),n,n,n,n,74
O=C1c2ccccc2S(=O)(=O)N1CCOc1ccc(F)cc1,n,n,n,n,n
Cc1ccc(C(C)C)c(OCC(=O)NC(=S)Nc2ccccc2N2CCOCC2)c1,n,n,n,n,x
COCCN(Cc1ccccc1)C(=O)C1CCN(S(=O)(=O)c2ccc3c(c2)OCCO3)CC1,n,n,n,n,x
CCOC(=O)/C(=N\Nc1ccccc1Cl)N1CC(C)OC(C)C1 (stereo not given),n,n,n,n,70
O=S(=O)(NC1CC1)c1ccc(S(=O)(=O)N2CCCc3ccccc32)cc1,n,n,n,n,73.4
C=CC(N)CCC(=O)O (stereo not given),x,x,x,x,91
Cc1oc(-c2ccc3c(c2)OCCO3)cc1C(=O)O,n,n,n,n,72
O=C(O)c1cc(N=Nc2c(O)ccc3ccccc23)cc(C(=O)O)c1,x,x,x,x,n
CCOc1cc(/C=N/O)ccc1OCc1ccc([N+](=O)[O-])cc1,n,n,n,n,n
CCn1c2ccccc2c2cc(NC(=O)c3coc(=O)c(Br)c3)ccc21,100,n,73,n,n
CC(=O)c1ccc(NC(=O)CCCN2C(=O)COc3ccc(C)cc32)cc1,n,n,n,n,x
Cc1ccc(C)c(NC(=S)NC(NC(=O)N(C)C)C(Cl)(Cl)Cl)c1 (stereo not given),n,n,n,n,n
COc1ccc(-c2nnc(SCC(=O)c3cc(C)n(Cc4cccs4)c3C)o2)cc1,n,n,n,n,n
COc1ccc(C(=O)OCC2CC(c3ccccc3)N(C)O2)cc1 (stereo not given),n,n,n,n,80
CC(NC(=O)c1cc(S(=O)(=O)N(C)C)ccc1Cl)c1ccc(-n2ccnc2)cc1 (stereo not given),n,n,n,n,x
COc1ccc(/C=N/NC(=O)CCCOc2ccc(Cl)cc2Cl)cc1,n,n,n,n,85
SMILES,UPR CHOP act,697 NFkB inh,UPR XBP1 act,Jurkat NFkB inh,CHOP inhibitor
Cc1ccc(CNCC(O)(c2ccccc2)c2ccccc2)cc1,n,n,n,n,x
O=C(Cn1cc2c(n1)CCCCC2)NC1CCCCCC1,n,n,n,n,n
C=CCc1cc(C=O)cc(OC)c1OCc1c(Cl)cccc1Cl,n,n,n,n,73
Cc1ccc2c(c1)N(CCC(=O)NCc1cccs1)C(=O)C(C)O2 (stereo not given),n,n,n,n,74
CCCn1nnc(NC(=O)/C=C/c2ccccc2)n1,n,n,n,n,n
COc1cc(C(=O)Nc2cccc(-c3nc4cc(C)cc(C)c4o3)c2)cc(OC)c1OC,x,x,x,x,76.0
O=C(/C(Cl)=C/Nc1ccc(Br)cn1)C(F)(F)F,n,n,n,n,87
Cc1ccc(NC(=O)Nc2nc(-c3ccc(C)s3)cs2)cc1,n,n,n,n,86.3
